According to ChEMBL document CHEMBL1130017, “Rationally designed inhibitors of inosine monophosphate dehydrogenase” (J Med Chem, 1997):

Target: T1, Inosine-5'-monophosphate dehydrogenase 2 (Homo sapiens, UniProt P12268)
Assay: Concentration required for 50% inhibition of human Inosine-5'-monophosphate dehydrogenase 2 using Spectrophotometric assay
Procedure, shortened: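 Human type II IMPDH, 25 nM final, added to start the reaction. Mix holds 50 µM IMP, 100 µM NAD and varying inhibitor in 0.1 M potassium phosphate pH 7.4, 0.1 M KCl, 3 mM EDTA, 1 mM DTT and 100 µg/mL BSA. NADH formation is followed by absorbance at 340 nm in 1 cm cells. Fractional activity relative to the uninhibited rate is taken against inhibitor concentration.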

Compound | IC50 [µM]
O=c1[nH]c(CO)nc2c1ncn2C1O[C@@H](COP(=O)(O)O)[C@H](O)[C@@H]1O (stereo partly drawn) | 132
O=P(O)(O)OC[C@@H]1OC(n2cnc3c(O)nc(C(F)F)nc32)[C@@H](O)[C@H]1O (stereo partly drawn) | > 1000
C=Cc1nc2c(ncn2C2O[C@@H](COP(=O)(O)O)[C@H](O)[C@@H]2O)c(=O)[nH]1 (stereo partly drawn) | 1
O=c1[nH]c(CCl)nc2c1ncn2C1O[C@@H](COP(=O)(O)O)[C@H](O)[C@@H]1O (stereo partly drawn) | 1.32
O=c1[nH]c(CF)nc2c1ncn2C1O[C@@H](COP(=O)(O)O)[C@H](O)[C@@H]1O (stereo partly drawn) | 1.2
O=P(O)(O)OC[C@@H]1OC(n2cnc3c(O)nc(C(F)(F)F)nc32)[C@@H](O)[C@H]1O (stereo partly drawn) | > 1000

Next, values leading:

IC50 [µM] | Compound
37 | O=P(O)(O)OC[C@@H]1OC(n2cnc3c(O)nc(/C=C/c4ccccc4)nc32)[C@@H](O)[C@H]1O (stereo partly drawn)
> 1000 | Cc1nc(O)c2ncn(C3O[C@@H](COP(=O)(O)O)[C@H](O)[C@@H]3O)c2n1 (stereo partly drawn)
460 | O=P(O)(O)OC[C@@H]1OC(n2cnc3c(O)nc(CCc4ccccc4)nc32)[C@@H](O)[C@H]1O (stereo partly drawn)
0.44 | O=P(O)(O)OC[C@@H]1OC(n2cnc3c(O)nc(C(O)O)nc32)[C@@H](O)[C@H]1O (stereo partly drawn)

Target: T1, Inosine-5'-monophosphate dehydrogenase 2
Assay: First order rate constant for inactivation of human Inosine-5'-monophosphate dehydrogenase 2
Procedure, shortened: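 Human type II IMPDH (2 µM) incubated at 23 °C with 20 µM compound (10-fold excess) in 0.1 M potassium phosphate pH 7.9, 0.5 M KCl, 3 mM EDTA, 10 mM DTT and 100 µg/mL BSA. Aliquots taken over time are assayed with 200 µM IMP and 400 µM NAD (8× Km). k_inact comes from a nonlinear first-order fit of remaining activity versus incubation time.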

k obs [s⁻¹] | Compound
0.0528 | O=P(O)(O)OC[C@@H]1OC(n2cnc3c(O)nc(CCl)nc32)[C@@H](O)[C@H]1O (stereo partly drawn)
0.0144 | C=Cc1nc(O)c2ncn(C3O[C@@H](COP(=O)(O)O)[C@H](O)[C@@H]3O)c2n1 (stereo partly drawn)
0.0164 | O=P(O)(O)OC[C@@H]1OC(n2cnc3c(O)nc(CF)nc32)[C@@H](O)[C@H]1O (stereo partly drawn)
